Source: ChEMBL document CHEMBL1124744, “Development of a novel series of (2-quinolinylmethoxy)phenyl-containing compounds as high-affinity leukotriene D4 receptor antagonists. 2. Effects of an additional phenyl ring on receptor affinity” (J Med Chem, 1990)

Assays:
Cavia porcellus [1] = organism: Cavia porcellus; assay: Oral activity expressed as percent inhibition in leukotriene mediated anaphylaxis assay in guinea pig at 30 uM; assay type: functional
Method in brief: (§1)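 Guinea pigs immunized with ovalbumin were pretreated with pyrilamine, propranolol and indomethacin. Compounds were given orally 1 h before aerosol antigen challenge. Six animals were used per dose. ED50 was determined from at least three doses; single doses are reported as % inhibition in mg/kg.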

[2] = molecular target: T1, Cysteinyl leukotriene receptor 1 (Cavia porcellus, UniProt Q2NNR5); assay: Binding affinity against Cysteinyl leukotriene D4 receptor from guinea pig lung was determined using [3H]-LTD4 (0.2 nM)
T1 sequence (Q2NNR5 whole entry): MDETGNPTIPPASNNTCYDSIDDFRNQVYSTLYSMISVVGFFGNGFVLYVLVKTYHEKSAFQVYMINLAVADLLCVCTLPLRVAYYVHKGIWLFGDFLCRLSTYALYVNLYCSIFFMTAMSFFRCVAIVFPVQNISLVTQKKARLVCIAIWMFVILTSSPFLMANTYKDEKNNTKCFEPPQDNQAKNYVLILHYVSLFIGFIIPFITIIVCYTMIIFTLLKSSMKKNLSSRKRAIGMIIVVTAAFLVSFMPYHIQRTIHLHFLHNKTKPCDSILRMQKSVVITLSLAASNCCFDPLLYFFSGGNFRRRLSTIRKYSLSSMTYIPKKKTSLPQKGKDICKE
Method in brief: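 Guinea pig lung membranes were used in a radioligand competition assay against 0.2 nM [3H]LTD4, with compounds at multiple concentrations. IC50 was determined graphically and converted to Ki. Values are means ± SEM of N separate experiments.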

Cavia porcellus [3] = organism: Cavia porcellus; assay: Inhibition of LTC4-induced contractions from guinea pig peripheral lung strips; assay type: functional
Method in brief: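 Guinea pig peripheral lung strips were contracted with 0.2 nM LTC4, and inhibition was measured. IC50 was determined graphically; values are means ± SEM of N separate experiments.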

Cavia porcellus [4] = organism: Cavia porcellus; assay: Oral activity expressed as effective dose in LTD4-induced wheal assay in guinea pig; assay type: functional
Method in brief: (§2)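 In guinea pigs, compounds were given orally 1 h before intradermal injection of 100 ng LTD4, and wheal inhibition was measured. Five animals were used per dose. ED50 was determined from at least three doses; single doses are reported as % inhibition in mg/kg.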

Cavia porcellus [5] = organism: Cavia porcellus; assay: Oral activity expressed as effective dose in leukotriene mediated anaphylaxis assay in guinea pig; assay type: functional; method in brief: as §1
[6] = molecular target: T1, Cysteinyl leukotriene receptor 1; assay: Binding affinity against Cysteinyl leukotriene D4 receptor from guinea pig trachea using [3H]LTD4; conditions: read-out: pA2 (converted)
[7] = molecular target: T1, Cysteinyl leukotriene receptor 1; assay: Binding affinity against Cysteinyl leukotriene D4 receptor from guinea pig lung was determined using [3H]LTD4
Method in brief: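 Guinea pig lung membranes; competition against 0.2 nM [3H]LTD4 with test compounds at multiple concentrations. IC50 was determined graphically and converted to Ki. Values are means ± SEM of N separate experiments.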

Cavia porcellus [8] = organism: Cavia porcellus; assay: Oral activity expressed as percent inhibition in leukotriene mediated anaphylaxis assay in guinea pig at 10 uM; assay type: functional; method in brief: as §1
Cavia porcellus [9] = organism: Cavia porcellus; assay: Oral activity expressed as percent inhibition in LTD4-induced wheal assay in guinea pig at 3 uM; assay type: functional; method in brief: as §2
Cavia porcellus [10] = organism: Cavia porcellus; assay: Oral activity expressed as percent inhibition in LTD4-induced wheal assay in guinea pig at 18 uM; assay type: functional; conditions: in the assay text read “18 mg/kg” for “18 uM”; method in brief: as §2
Cavia porcellus [11] = organism: Cavia porcellus; assay: Oral activity expressed as percent inhibition in LTD4-induced wheal assay in guinea pig at 9 uM; assay type: functional; method in brief: as §2
[12] = molecular target: T1, Cysteinyl leukotriene receptor 1; assay: Inhibitory concentration of compound against binding of Cysteinyl leukotriene D4 receptor from guinea pig lung using [3H]LTD4
Cavia porcellus [13] = organism: Cavia porcellus; assay: Inhibits leukotriene D4 in guinea pig by wheal essay at 9 uM concentration; assay type: functional; method in brief: as §2
Cavia porcellus [14] = organism: Cavia porcellus; assay: Inhibits leukotriene mediated anaphylaxis in guinea pig at 60 uM concentration; assay type: functional; method in brief: as §1
Cavia porcellus [15] = organism: Cavia porcellus; assay: Oral activity expressed as percent inhibition in LTD4-induced wheal assay in guinea pig at 13 uM; assay type: functional
[16] = molecular target: T2, Cysteinyl leukotriene receptor 1 (Cavia porcellus) (UniProt Q2NNR5); assay: Binding affinity against Cysteinyl leukotriene D4 receptor from guinea pig lung was determined using [3H]LTD4 (0.2 nM) at compound concentration of 1 uM
T2 sequence (whole entry): T1 sequence (Q2NNR5 whole entry)

Row | Compound | Inhibition (Cavia porcellus [1]) | Ki [2] | IC50 (Cavia porcellus [3]) | also measured
1 | c1cc(COc2ccc(-c3nn[nH]n3)cc2)cc(OCc2ccc3ccccc3n2)c1 | -9% | 2.9 nM | 14 nM | 
2 | c1cc(OCc2ccc(Cc3nnn[nH]3)cc2)cc(OCc2ccc3ccccc3n2)c1 |  | 7.3 nM | 20 nM | ED50 (Cavia porcellus [4]): 6.8 mg/kg; ED50 (Cavia porcellus [5]): 30 mg/kg
3 | CN(C)C(=O)CCSC(SCCC(=O)O)c1cccc(/C=C/c2ccc3ccc(Cl)cc3n2)c1 (centres undefined) [MK-571] |  |  |  | Kb [6]: 1 nM
4 | Clc1ccc2ccc(COc3ccc(OCc4ccccc4Cc4nnn[nH]4)cc3)nc2c1 |  | 2.5 nM |  | 
5 | O=S(=O)(Nc1cccc(OCc2ccc3ccccc3n2)c1)C(F)(F)F [RITOLUKAST] |  |  |  | Ki [7]: 35 nM
6 | COC(=O)c1ccc(COc2cccc(OCc3ccc4ccccc4n3)c2)c(OCc2nn[nH]n2)c1 | 9% | 8 nM | 16 nM | 
7 | COc1cc(COc2cccc(OCc3ccc4ccccc4n3)c2)cc(-c2nn[nH]n2)c1 |  | 7 nM | 6.3 nM | ED50 (Cavia porcellus [4]): 38 mg/kg; Inhibition (Cavia porcellus [8]): 17%
8 | C(=C\c1cccc(-c2nn[nH]n2)c1)/c1cccc(OCc2ccc3ccccc3n2)c1 |  | 8.5 nM | 20 nM | Inhibition (Cavia porcellus [9]): 15%
9 | COc1cc(-c2nn[nH]n2)ccc1OCc1ccc(OCc2ccc3ccccc3n2)cc1 |  | 22 nM |  | 
10 | c1cc(COc2ccc(OCc3ccc4ccccc4n3)cc2)cc(Cc2nnn[nH]2)c1 |  | 8 nM | 34 nM | ED50 (Cavia porcellus [4]): 3 mg/kg; Inhibition (Cavia porcellus [8]): 64%
11 | c1cc(OCc2cccc(OCc3nn[nH]n3)c2)cc(OCc2ccc3ccccc3n2)c1 | 64% | 13 nM | 24 nM | Inhibition (Cavia porcellus [10]): 37%
12 | c1ccc2nc(COc3ccc(COc4ccc(-c5nn[nH]n5)cc4)cc3)ccc2c1 | 64% | 31 nM | 44 nM | ED50 (Cavia porcellus [4]): 8 mg/kg
13 | C(=C\c1ccc2ccccc2n1)/c1ccc(OCc2ccccc2Cc2nnn[nH]2)cc1 |  | 3.4 nM |  | Inhibition (Cavia porcellus [8]): 80%
14 | c1ccc2nc(COc3ccc(OCc4ccc(Cc5nnn[nH]5)cc4)cc3)ccc2c1 |  | 8.5 nM | 12 nM | ED50 (Cavia porcellus [5]): 30 mg/kg; Inhibition (Cavia porcellus [11]): 34%
15 | c1ccc(OCc2nn[nH]n2)c(COc2ccc(OCc3ccc4ccccc4n3)cc2)c1 |  | 2.1 nM | 4.2 nM | Inhibition (Cavia porcellus [9]): 45%; Inhibition (Cavia porcellus [8]): 61%
16 | c1cc(OCc2cccc(-c3nn[nH]n3)c2)cc(OCc2ccc3ccccc3n2)c1 | 83% | 16 nM |  | Inhibition (Cavia porcellus [10]): 45%
17 | c1cc(OCc2ccc3ccccc3n2)cc(OCc2ccccc2-c2nnn[nH]2)c1 |  | 20 nM | 19 nM | 
18 | O=C(O)c1ccccc1Nc1cccc(OCc2ccc3ccccc3n2)c1 [SR-2640] |  |  |  | IC50 [12]: 23 nM

Row | Compound | Inhibition (Cavia porcellus [1]) | Ki [2] | IC50 (Cavia porcellus [3]) | also measured
19 | c1cc(COc2ccc(OCc3ccc4ccccc4n3)cc2)cc(-c2nn[nH]n2)c1 |  | 2.2 nM | 2 nM | ED50 (Cavia porcellus [4]): 2 mg/kg; Inhibition (Cavia porcellus [8]): 33%
20 | Clc1ccc2ccc(/C=C/c3ccc(OCc4ccccc4Cc4nnn[nH]4)cc3)nc2c1 |  | 2.5 nM |  | 
21 | c1cc(COc2cccc(-c3nn[nH]n3)c2)cc(OCc2ccc3ccccc3n2)c1 | 45% | 5.3 nM | 20 nM | ED50 (Cavia porcellus [4]): 28 mg/kg
22 | c1cc(COc2ccc(OCc3ccc4ccccc4n3)cc2)cc(OCc2nn[nH]n2)c1 | 27% | 8 nM | 9 nM | ED50 (Cavia porcellus [4]): 2.8 mg/kg
23 | COc1cc(OCc2cccc(OCc3ccc4ccccc4n3)c2)cc(-c2nnn[nH]2)c1 |  | 10 nM |  | 
24 | CCCc1c(OCC(O)COc2ccc3c(=O)cc(C(=O)O)oc3c2CCC)ccc(C(C)=O)c1O (centres undefined) [FPL-55712] |  |  | 940 nM | 
25 | c1cc(OCc2ccc3ccccc3n2)cc(OCc2ccccc2Cc2nnn[nH]2)c1 | 75% | 12 nM | 9.5 nM | Inhibition (Cavia porcellus [10]): 17%
26 | c1cc(OCc2ccc(-c3nnn[nH]3)cc2)cc(OCc2ccc3ccccc3n2)c1 |  | 10 nM | 12 nM | ED50 (Cavia porcellus [4]): 6.5 mg/kg; ED50 (Cavia porcellus [5]): 10 mg/kg
27 | COc1cc(-c2nn[nH]n2)ccc1COc1cccc(OCc2ccc3ccccc3n2)c1 | 45% | 4.3 nM | 9 nM | Inhibition (Cavia porcellus [11]): 22%
28 | c1cc(OCc2ccc(OCc3nn[nH]n3)cc2)cc(OCc2ccc3ccccc3n2)c1 | 82% | 2.2 nM | 8 nM | Inhibition (Cavia porcellus [10]): 59%
29 | O=C(O)c1ccc(COc2cccc(OCc3ccc4ccccc4n3)c2)cc1 |  | 90 nM | 75 nM | 
30 | c1cc(CCc2cccc(-c3nn[nH]n3)c2)cc(OCc2ccc3ccccc3n2)c1 |  | 17 nM | 20 nM | ED50 (Cavia porcellus [5]): 24 mg/kg; Inhibition (Cavia porcellus [10]): 44%
31 | c1cc(COc2cccc(OCc3ccc4ccccc4n3)c2)cc(Cc2nnn[nH]2)c1 |  | 10 nM | 12 nM | ED50 (Cavia porcellus [4]): 1.8 mg/kg; ED50 (Cavia porcellus [5]): 10 mg/kg
32 | O=C(O)c1cccc(COc2cccc(OCc3ccc4ccccc4n3)c2)c1 |  | 40 nM | 100 nM | Inhibition (Cavia porcellus [13]): 7%; Inhibition (Cavia porcellus [14]): 60%
33 | COc1cc(-c2nn[nH]n2)ccc1OCc1cccc(OCc2ccc3ccccc3n2)c1 | 9% | 16 nM | 36 nM | 
34 | COc1cc(OCc2ccc(OCc3ccc4ccccc4n3)cc2)cc(-c2nn[nH]n2)c1 |  | 7.5 nM | 13 nM | Inhibition (Cavia porcellus [15]): 26%
35 | c1ccc(Cc2nn[nH]n2)c(COc2ccc(OCc3ccc4ccccc4n3)cc2)c1 [RG-12525] |  | 3 nM | 2.7 nM | Kb [16]: 3 nM; ED50 (Cavia porcellus [4]): 4.9 mg/kg; ED50 (Cavia porcellus [5]): 2.2 mg/kg
36 | c1cc(OCc2ccc3ccccc3n2)cc(OCc2ccccc2OCc2nn[nH]n2)c1 |  | 17 nM | 27 nM | ED50 (Cavia porcellus [5]): 10 mg/kg; Inhibition (Cavia porcellus [10]): 42%
